These results are taken from ChEMBL document CHEMBL1641440, “Virtual screening based identification of novel small-molecule inhibitors targeted to the HIV-1 capsid” (Bioorg Med Chem, 2011).

Calls of active or inactive are those of the source. No cut-off for these calls is given here.

Assay [1] has as its target Structural capsid protein (Human immunodeficiency virus 1) (UniProt Q76129). Nature of the assay: Binding affinity to HIV1 capsid protein assessed as decrease in formation of mature-like particles after 30 mins by electron microscopy. The method, boiled down: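 Purified CA at 50 μM in Na2HPO4 buffer pH 8.0, without RNA, was incubated with inhibitor at 0.5 to 5 molar equivalents for 30 min at 4 °C. It was then dialysed overnight at 4 °C in the same buffer plus 100 mM NaCl. Samples were spotted on poly-L-lysine-treated grids, negatively stained with uranyl acetate and imaged by EM at 80 kV for tube-shaped particles.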

Assay [2] concerns Human immunodeficiency virus 1. Nature of the assay: Antiviral activity against HIV1 3B infected in human MT2 cells assessed as inhibition of viral p24 antigen production after 4 days by ELISA. Format: functional, organism-based. Particulars: Human immunodeficiency virus 1, 3B, MT2, 96 h. The method, boiled down: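 MT-2 cells (1 × 10^4) infected with HIV-1 IIIB at 100 TCID50 (0.01 MOI) in RPMI 1640/10% FBS with graded inhibitor concentrations overnight; medium then replaced with fresh medium containing freshly prepared compound. On day 4 supernatant mixed 1:1 with 5% Triton X-100 and p24 measured by ELISA; IC50 = concentration giving 50% reduction in p24 production. Mean ± SD.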

The nature of assay [3]: Selectivity index, ratio of CC50 for human MT2 cells to IC50 for HIV1 3B infected in human MT2 cells. The assay is classed as functional. A digest of the protocol: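 IC50: MT-2 cells infected with HIV-1 IIIB (100 TCID50, 0.01 MOI) overnight with graded compound, then medium refreshed with compound; day-4 p24 measured by ELISA. […] Ratio is CC50/IC50.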
Assay [4] concerns Human immunodeficiency virus 1. Nature of the assay: Antiviral activity against HIV1 MN infected in human MT2 cells assessed as inhibition of viral p24 antigen production after 4 days by ELISA. Format: functional, organism-based. The following applies: Human immunodeficiency virus 1, MN, MT2, 96 h. A digest of the protocol: (§1)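 MT-2 cells (1 × 10^4) were infected at 100 TCID50 (0.01 MOI) in RPMI 1640 with 10% FBS, with or without graded inhibitor concentrations, overnight. Medium was then replaced with fresh inhibitor-containing medium. On day 4, supernatant was mixed 1:1 with 5% Triton X-100 and p24 was measured by ELISA. IC50 is the concentration giving 50% reduction in p24.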

Assay [5] has as its system Human immunodeficiency virus 1. Nature of the assay: Antiviral activity against HIV1 SF2 infected in human MT2 cells assessed as inhibition of viral p24 antigen production after 4 days by ELISA. Format: functional, organism-based. Particulars: Human immunodeficiency virus 1, SF2, MT2, 96 h. The method, boiled down:
as §1
(In general: In an ELISA, binding on a coated surface is turned into a signal by an enzyme label.)

Assay [6] relates to Human immunodeficiency virus 1. Nature of the assay: Antiviral activity against HIV1 RF infected in human MT2 cells assessed as inhibition of viral p24 antigen production after 4 days by ELISA. Format: functional, organism-based. The following applies: Human immunodeficiency virus 1, RF, MT2, 96 h. A digest of the protocol:
as §1

Assay [7] deals with Human immunodeficiency virus 1. Nature of the assay: Antiviral activity against HIV1 BaL infected in human PBMC assessed as inhibition of viral p24 antigen production after 4 days by ELISA. Format: functional, organism-based. Particulars: Human immunodeficiency virus 1, BaL, 96 h.
Assay [8] relates to Human immunodeficiency virus 1. Nature of the assay: Antiviral activity against HIV1 89.6 infected in human PBMC assessed as inhibition of viral p24 antigen production after 4 days by ELISA. The assay is classed as functional, organism-based. Particulars: Human immunodeficiency virus 1, 89.6, 96 h.
Assay [9] has as its system Human immunodeficiency virus 1. Nature of the assay: Antiviral activity against azidothymidine-resistant HIV1 SF2 infected in human MT2 cells assessed as inhibition of viral p24 antigen production after 4 days by ELISA. Format: functional, organism-based. The following applies: Human immunodeficiency virus 1, MT2, 96 h. The method, boiled down:
as §1

Assay [10] has as its system Human immunodeficiency virus 1. Nature of the assay: Antiviral activity against protease-resistant HIV1 RF/L-323-12-3 infected in human MT2 cells assessed as inhibition of viral p24 antigen production after 4 days by ELISA. Format: functional, organism-based. Particulars: Human immunodeficiency virus 1, RF/L-323-12-3, MT2, 96 h. The method, boiled down:
as §1

Assay [11] has as its system Human immunodeficiency virus 1. Nature of the assay: Antiviral activity against HIV1 3B infected in human MT2 cells assessed as inhibition of viral p24 antigen production at 5 uM after 4 days by ELISA. Format: functional, organism-based.
Assay [12] relates to Human immunodeficiency virus 1. Nature of the assay: Antiviral activity against primary HIV1 isolate RU570 infected in human PBMC assessed as inhibition of viral p24 antigen production after 7 days by ELISA. The following applies: Human immunodeficiency virus 1, isolate RU570, 168 h.
Assay [13] concerns Human immunodeficiency virus 1. Nature of the assay: Antiviral activity against primary HIV1 isolate BCF02 infected in human PBMC assessed as inhibition of viral p24 antigen production after 7 days by ELISA. The following applies: Human immunodeficiency virus 1, isolate BCF02, 168 h.
Assay [14] concerns Human immunodeficiency virus 1. Nature of the assay: Antiviral activity against primary HIV1 isolate 94UG103 infected in human PBMC assessed as inhibition of viral p24 antigen production after 7 days by ELISA. Particulars: Human immunodeficiency virus 1, isolate 94UG103, 168 h.
Assay [15] concerns Human immunodeficiency virus 1. Nature of the assay: Antiviral activity against primary HIV1 isolate 92US657 infected in human PBMC assessed as inhibition of viral p24 antigen production after 7 days by ELISA. The following applies: Human immunodeficiency virus 1, isolate 92US657, 168 h.
Assay [16] has as its system Human immunodeficiency virus 1. Nature of the assay: Antiviral activity against primary HIV1 isolate 93IN101 infected in human PBMC assessed as inhibition of viral p24 antigen production after 7 days by ELISA. Particulars: Human immunodeficiency virus 1, isolate 93IN101, 168 h.
Assay [17] relates to Human immunodeficiency virus 1. Nature of the assay: Antiviral activity against primary HIV1 isolate 92UG024 infected in human PBMC assessed as inhibition of viral p24 antigen production after 7 days by ELISA. Particulars: Human immunodeficiency virus 1, isolate 92UG024, 168 h.
Assay [18] has as its system Human immunodeficiency virus 1. Nature of the assay: Antiviral activity against primary HIV1 isolate 93BR020 infected in human PBMC assessed as inhibition of viral p24 antigen production after 7 days by ELISA. The following applies: Human immunodeficiency virus 1, isolate 93BR020, 168 h.

Sequence of Structural capsid protein (Human immunodeficiency virus 1) (Q76129 as listed by the source): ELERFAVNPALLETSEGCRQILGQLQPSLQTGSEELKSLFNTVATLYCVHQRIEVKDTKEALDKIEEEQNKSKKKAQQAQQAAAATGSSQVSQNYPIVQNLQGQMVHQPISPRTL

Turning to `Cc1ccc2[nH]c(=O)c(CN(Cc3ccco3)C(=O)c3ccc(Cl)cc3)cc2c1`, in assay [1], the inhibition result was “Dose-dependent effect”. Moreover, the IC50 (usually the concentration needed to halve the response being measured) in assay [2] was determined as 1060 nM; in assay [4] it was 2880 nM; in assay [5], 2430 nM; in assay [6] it was 1640 nM; in assay [7] it was 4220 nM; in assay [8] it was 6170 nM. Besides, the concentration for half-maximal inhibition (IC50) came out at 5770 nM in assay [9]; 1180 nM in assay [10]; 2840 nM in assay [12]; 6070 nM in [13]; 3930 nM in [14]; 5460 nM in [15]. The half-inhibitory concentration (IC50) is 2700 nM in [16], 2570 nM in assay [17] and 4180 nM in assay [18]. Further, the “Selectivity Index” value in [3] is listed as greater than 60. In assay [11], the inhibition entry was “Active”.
